Source: PubChem BioAssay (several laboratories)
Mdm2 ligase inh = blocks human Mdm2 ubiquitin ligase activity. Q00987. cell-based MDM2 ubiquitination luciferase reporter, 2 h; 0 = plate control, 100 = twice control, blank-subtracted. signal enhancement, % at 5 µM. hit rate 0.11% among 210,000;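 active means signal enhancement of 30% or more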;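 further: luminescence tracks abundance of the self-degrading MDM2-luciferase fusion protein; higher signal means inhibition of MDM2 E3 ligase activity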
Target sequence (Q00987 whole entry, looked up, the tested form may be a part): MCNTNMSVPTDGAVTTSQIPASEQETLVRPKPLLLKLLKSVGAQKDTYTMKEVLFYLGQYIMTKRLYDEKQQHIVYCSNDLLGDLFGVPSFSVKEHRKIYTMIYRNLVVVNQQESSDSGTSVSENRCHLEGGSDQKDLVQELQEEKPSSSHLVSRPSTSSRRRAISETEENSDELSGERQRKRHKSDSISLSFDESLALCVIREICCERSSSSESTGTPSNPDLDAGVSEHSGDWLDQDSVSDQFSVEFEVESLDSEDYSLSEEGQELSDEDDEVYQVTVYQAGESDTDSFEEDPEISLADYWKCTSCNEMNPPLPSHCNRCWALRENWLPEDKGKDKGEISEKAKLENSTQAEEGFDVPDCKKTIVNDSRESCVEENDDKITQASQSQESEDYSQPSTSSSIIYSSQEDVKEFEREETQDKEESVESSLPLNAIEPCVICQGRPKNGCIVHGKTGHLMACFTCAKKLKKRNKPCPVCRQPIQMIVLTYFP
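Timing – 2 h compound exposure at 37 °C · Assay system – mammalian cells stably expressing self-ubiquitinating, self-degrading MDM2 E3–luciferase fusion · Amount – 2000 cells seeded into each well · Measure – % luminescence enhancement versus blank-corrected plate control mean · Measured by – SteadyLite luminescence, 15 min reagent step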
p97 ATPase inh = blocks human p97 ATPase activity; P55072; recombinant p97 ATPase, Kinase-Glo ATP luminescence, 3 h; inhibition, % at 8 µM; hit rate 0.42% among 220,000; AID 1481; in the data active means inhibition above about 15%;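 further: 0% = DMSO vehicle and 100% = wells lacking enzyme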
NF-kB expr up = raises NF-kB expression in human neuronal cells. hit rate 1.6% among 190,000. NF-kB reporter expression; active compounds read high. fold change at 12.5 µM; in the data active means fold change above about 3.3
APP 5'UTR act = APP 5'UTR luciferase reporter activation; activation, % at 2 µM; SH-SY5Y APP 5'UTR luciferase reporter, luminescence; zero percent = DMSO vehicle wells; hit rate 1% among 190,000; AID 1276;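 active means activation above a set limit, based on mean plus 3 SD of controls, cut at about 140% in these data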
Wee1 degr inh = human Wee1 degradation inhibition, primary screen; P30291; hit rate 1.2% among 220,000; AID 1321; reporter increase, % at 5 µM; HeLa Luc-Wee1K328M stability, luciferase luminescence; 100% = proteasome inhibitor MG132 effect;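 active means activation above the mean of all tested compounds plus 3 SD, set per screening run, cut at about 8.8% in these data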;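 further: cells exposed to compound for 20 h before luminescence read; 0% = DMSO alone and 100% = MG132 at 30 µM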
STAT1 act = increases IFN-gamma driven STAT1 reporter signal; NIH 3T3 STAT1-luciferase reporter, luminescence; 100% = IFN-gamma alone, no compound; activation (% of control), % at 5.5 µM; hit rate 2.6% among 200,000; AID 932;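 active means activation above the screen-wide mean activation plus 3 SD, cut at about 130% in these data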;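 further: raw ratio to IFN-gamma control signal so 100% means no change and 0% no light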
p97 inh conf = confirmation of human p97 ATPase inhibitors | shares compounds with p97 ATPase inh | AID 1517 | hit rate 44% among 760 | recombinant p97 ATPase, Kinase-Glo ATP luminescence | inhibition, % at 8 µM;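 active means percent inhibition of p97 ATPase above a set limit, the primary screen's mean plus 3 SD, cut at about 15% in these data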;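 further: 0% = DMSO wells and 100% = wells lacking p97 protein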
* = called active by the depositor; . = no result shown. Most compounds without a hit are left out; they make up all but 4.6% or so of the library.

SMILES | Mdm2 ligase inh | p97 ATPase inh | NF-kB expr up | APP 5'UTR act | Wee1 degr inh | STAT1 act | p97 inh conf
C[n+]1cccc2cccc([O-])c21 | -16 | 37* | . | . | 7 | . | 20*
Nc1cc(=O)[nH]c(SCC(=O)Nc2nc3ccc([N+](=O)[O-])cc3s2)n1 | -14 | -6 | 1.2 | -1 | -3 | 107 | .
COc1ccc(Nc2nc(-c3ccccc3)nc3ccccc23)cc1S(=O)(=O)N1CCOCC1 | . | 16* | . | . | -1 | . | 13
Cc1[nH]c2ccccc2c1/C=N/NC(=O)c1cccs1 | 0 | 16* | 1.7 | 10 | 1 | 107 | 22*
COc1cc(/C=N/NC(=O)c2cc(-c3ccco3)nc3ccccc23)cc(OC)c1O | 1 | 16* | . | . | 4 | . | 9
Cc1cc(C)c(C(=O)N2CCCC(CNC(=O)C3(c4ccc(Cl)cc4)CC3)C2)c(=O)[nH]1 (centres undefined) | -1 | 2 | 0.74 | 26 | -1 | 102 | .
Cn1c(N)c(C(=O)COC(=O)[C@@H]2CCCN2S(=O)(=O)c2ccc(Cl)cc2)c(=O)n(C)c1=O | -1 | 2 | 1.1 | -14 | -3 | 100 | .
O=C(Nc1ccc(Br)c2ccccc12)c1ccc2ccccc2c1O | -15 | 19* | . | . | 3 | . | 24*
CCOC(=O)c1ccc(N(C(=O)c2cnccn2)C(C(=O)NC2CCCCC2)c2cn(C)nc2C)cc1 (centres undefined) | -16 | 22* | 1.1 | 17 | 5 | 101 | 9
O=C1NN(c2cccc(Br)c2)C(=O)/C1=C/c1cccs1 | . | 17* | . | . | 0 | . | 23*
CCCc1c(C)nn(-c2ncccc2[N+](=O)[O-])c1C | -32 | 3 | 0.97 | 13 | 1 | 105 | .
COc1ccccc1Oc1ncnc2c1oc1ccccc12 | -22 | -1 | 1.1 | -16 | -1 | 107 | .
Cc1[nH]c2ccccc2c1/C=N/NC(=O)c1cc(C(C)C)[nH]n1 | -14 | 17* | . | . | 0 | . | 17*
CCOc1ccc(N2C(=O)c3ccccc3C2=O)cc1 | -15 | 3 | 1.4 | -3 | -1 | 117 | .
Cc1[nH]n(-c2ccccc2)c(=O)c1C(c1cccc([N+](=O)[O-])c1O)c1c(C)[nH]n(-c2ccccc2)c1=O | -7 | 24* | 1.2 | -8 | 0 | 100 | 6
COCCN=c1scc(-c2ccco2)n1/N=C/c1ccc(O)c(O)c1O | -17 | 6 | 1.2 | 1 | 1 | 78 | .
COc1ccccc1/C=C/C=N/n1c(-c2ccccc2)n[nH]c1=S | -1 | 5 | . | . | 1 | . | .
C/C(CC(=O)NCCN1CCOCC1)=N\NC(=O)c1ccncc1 | -23 | 6 | . | . | 2 | . | .
Cc1ccc(Nc2ncccc2C(=O)O)cc1C | -15 | -1 | 1.6 | 7 | -1 | 115 | .
Cc1cc2cccc(C)c2nc1SCC(=O)NNC(=O)c1ccco1 | -7 | 3 | 1 | -6 | 3 | 95 | .
CN(C)c1cnn(-c2ccccc2)c(=O)c1Cl | 10 | 6 | 1.7 | -2 | 7 | 108 | .
O=[N+]([O-])c1ccc(Sc2cccc3cccnc23)cc1 | -21 | 3 | 1.2 | 17 | 1 | 107 | .
COc1cccc(CC(=S)N2CCOCC2)c1 | -21 | 16* | 1.2 | 5 | 2 | 95 | 8
Cc1[nH]c2ccccc2c1C(=O)CCl | -5 | 36* | 0.83 | 0 | -2 | 99 | 37*
Cc1ccccc1C(=O)NC(=S)Nc1ccccc1C(=O)O | -5 | 3 | 0.95 | -12 | 0 | 99 | .
SMILES | Mdm2 ligase inh | p97 ATPase inh | NF-kB expr up | APP 5'UTR act | Wee1 degr inh | STAT1 act | p97 inh conf
CC[N+](C)(C)CCN(Cc1ccc(Cl)cc1)c1ccccn1 | -18 | 15* | 0.58 | 12 | -2 | 94 | 3
Cc1cccc(NC(=O)C2C(c3ccccc3)C2(Cl)Cl)c1 (centres undefined) | -2 | 19* | 1.2 | -16 | -1 | 100 | 37*
Cc1cc(C)n2nc(C(=O)Nc3ccc4c(c3)OCO4)nc2n1 | -1 | 3 | 1.4 | 50 | 1 | 113 | .
CC(=O)Nc1ccc2c(c1)OCCO2 | -13 | 63* | 1.1 | 2 | 0 | 102 | 5
CCC(=O)Nc1ccc(C(=O)CSc2nnc(-c3ccc(NS(=O)(=O)CC)cc3)o2)cc1OC | . | -2 | . | . | 0 | . | .
Cc1ccc(N/C(C(Cl)=C(Cl)Cl)=C(/Cl)[N+](=O)[O-])c(C)c1 | -18 | 19* | 1.1 | 7 | 0 | 105 | 21*
CCOC(=O)c1c(C)[nH]c(C=Nc2ccc(OC)cc2)c1O | 2 | -2 | 1.8 | -3 | 0 | 120 | .
O=c1ncn(-c2ccc(F)cc2)c2ncccc12 | -17 | 4 | 1.1 | 1 | 1 | 95 | .
COc1ccc(C(C(=O)NCC2CCCO2)N(C(=O)CNC(=O)c2cccs2)c2ccc(C)cc2)cc1OC (centres undefined) | -6 | -7 | 0.95 | -15 | 0 | 98 | .
Cc1ccc(NC(=O)COC(=O)CCc2nc3ccccc3c(=O)[nH]2)cc1Cl | -16 | 16* | 1 | 26 | -3 | 98 | 1
N#CC1=C2SCN(c3ccccc3)CN2C(=O)CC1c1c(Cl)cccc1Cl (centres undefined) | -17 | 17* | 1 | -8 | -2 | 98 | 4
CC(=O)c1cccc(NC(=O)C2C(c3ccccc3)C2(Cl)Cl)c1 (centres undefined) | -16 | 28* | 0.85 | 5 | 4 | 90 | 32*
CCOc1cc(N2CCOCC2)c(OCC)cc1NC(C)C(=O)N1CCC(C)CC1 (centres undefined) | -15 | -2 | 0.82 | 13 | -1 | 102 | .
N=c1sccn1CC(=O)Nc1ccc(SC(F)F)cc1 | -8 | 3 | 1.6 | 11 | -2 | 108 | .
O=C(Oc1ccc(OC(=O)N2CCCCC2)cc1)N1CCCCC1 | -2 | 7 | 0.95 | 7 | 0 | 100 | .
Cc1onc(-c2ccccc2Cl)c1C(=O)Nc1ccccc1N1CCOCC1 | -13 | -4 | 0.96 | 2 | 0 | 96 | .
COC(=O)c1cccc(S(=O)(=O)N2CCCC2)c1 | -2 | -5 | 1.1 | -8 | 1 | 91 | .
N#CCCn1[nH]c(-c2ccccc2)cc1=O | -4 | 22* | 1.1 | -9 | 2 | 107 | 5
COc1ccc(C2SCC(=O)N2CCc2ccc(OC)c(OC)c2)cc1 (centres undefined) | -8 | -6 | 0.79 | -10 | 6 | 73 | .
COc1ccc(N2CCN(CC(=O)c3c(C)n(C)c4ccc(OC)cc34)CC2)cc1 | . | 27* | . | . | -2 | . | 34*
COc1ccc2ccc3c(c2c1)N=CC1(O3)N(C)c2ccccc2C1(C)C (centres undefined) | -6 | 16* | 1.1 | -3 | -1 | 80 | 8
